Statin myotox sup – suppression of simvastatin myotoxicity. C2C12 myotubes + simvastatin, ATP luminescence, 48 h; scaled: DMSO 0, geranylgeraniol control 100. rescue of ATP level, % at 7.49 µM. 330,000 tested, 0.78% active. AID 602340;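 active = mean ATP rescue above about 67%, or every replicate alone reaching that limit, limit read from the data, passing the limit was not always enough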;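 also: myotubes were challenged with 10 µM simvastatin during compound exposure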
DENV2 CPE – protects cells from dengue virus 2 cytopathic effect. DENV2-infected cells, cytopathic effect rescue, plate reader. CPE inhibition, % at 9.99 µM. 350,000 tested, 1.7% active; in the data active = CPE inhibition above about 20%, passing the limit was not always enough; tested in BHK-21 cells;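 also: 0% = median of neutral control wells and 100% = median of positive control wells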
E-selectin induc – E-selectin induction on HUVECs | P16581 | HUVEC E-selectin immunofluorescence imaging; normalized: neutral wells 0, TNF-alpha wells 100 | activation, % at 7.58 µM | 260,000 tested, 0.37% active | AID 686992;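 active = mean E-selectin-positive cell signal at least 10% of the positive control, reached in at least 60% of replicates, without over 20% cell loss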
Target sequence (P16581 whole entry, looked up): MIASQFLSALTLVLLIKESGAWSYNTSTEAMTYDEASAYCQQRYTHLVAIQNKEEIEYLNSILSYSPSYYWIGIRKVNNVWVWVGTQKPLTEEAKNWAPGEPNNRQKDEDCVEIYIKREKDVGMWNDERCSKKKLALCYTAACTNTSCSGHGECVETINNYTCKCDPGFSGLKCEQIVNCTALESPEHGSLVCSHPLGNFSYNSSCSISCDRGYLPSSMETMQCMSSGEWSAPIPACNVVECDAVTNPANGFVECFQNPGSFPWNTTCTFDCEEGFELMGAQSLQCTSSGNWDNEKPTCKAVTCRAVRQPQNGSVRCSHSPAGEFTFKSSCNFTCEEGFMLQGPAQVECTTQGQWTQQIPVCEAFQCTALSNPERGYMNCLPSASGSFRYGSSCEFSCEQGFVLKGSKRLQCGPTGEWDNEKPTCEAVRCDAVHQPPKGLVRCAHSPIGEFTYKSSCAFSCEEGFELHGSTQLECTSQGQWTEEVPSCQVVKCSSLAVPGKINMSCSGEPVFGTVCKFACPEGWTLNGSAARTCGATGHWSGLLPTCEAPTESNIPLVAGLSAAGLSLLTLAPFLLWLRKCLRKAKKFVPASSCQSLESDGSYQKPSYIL
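Read-out: % PE-positive cells | Test system: HUVEC | Doses: One compound dose added by pin transfer | Buffer or medium: EGM-2 over gelatin coat | Signal: Immunofluorescence imaging | Benchmarks: TNF-alpha, DMSO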
* hit, by the source's call; ? = inconclusive; / = no result given; ! = not confirmed by another sample. Hits are enriched below; roughly 2.2% of the tested compounds scored in any of these assays.

SMILES	Statin myotox sup	DENV2 CPE	E-selectin induc
OC[C@@H]1[C@H]2c3ccccc3NC[C@H]2N1CC1CCCCC1	8	5	0
C[C@H]1CN([C@@H](C)CO)C(=O)Cc2cc(NS(=O)(=O)c3ccc(F)cc3)ccc2O[C@@H]1CN(C)S(C)(=O)=O	27	46*	0
CNC[C@@H]1Oc2ccc(NS(=O)(=O)c3cn(C)cn3)cc2CC(=O)N([C@H](C)CO)C[C@@H]1C	-14	-4	0
O=C(C1CCCC1)N1C[C@@H]2[C@H](c3ccccc31)[C@@H](CO)N2C(=O)c1cccnc1	-12	-9	0
C[C@@H]1CN([C@H](C)CO)C(=O)c2cccc(NC(=O)Nc3ccc(C(F)(F)F)cc3)c2O[C@@H]1CN(C)C(=O)Nc1ccc2c(c1)OCO2	3	41*	0
O=S(=O)(N[C@H]1CC[C@H](CCn2cc(-c3ccccn3)nn2)O[C@@H]1CO)c1cccc(Cl)c1	2	-1	0
O=C(C[C@@H]1CC[C@H]2NC[C@@H](O)COC[C@@H]2O1)NCCc1ccccc1	-20	-2	0
CCOC(=O)c1cnn(-c2ncnc3sc(C)c(C)c23)c1N	81*	/	/
COc1ccc2c3c(n(C)c2c1)[C@@H](CO)N(C(=O)C1CC1)CC31CCN(C(=O)CN(C)C)CC1	/	23*	0
CCCCCCCCN1C(=O)[C@@H](CC(=O)NCc2cccc(C(F)(F)F)c2)C[C@@]2(C(=O)OC)C1=C[C@H](C(C)(C)C)O[C@@H]2C	/	5	0
Nc1nccnc1C(=O)OCC(=O)c1ccc[nH]1	-2	33*	/
C[C@@H]1CCCCO[C@H](CN(C)C(=O)Nc2ccc(C(F)(F)F)cc2)[C@H](C)CN([C@H](C)CO)C(=O)c2cc(NS(=O)(=O)c3cccs3)ccc2O1	11	-5	0
C[C@@H]1CCCCO[C@H](CN(C)S(=O)(=O)c2cccs2)[C@@H](C)CN([C@@H](C)CO)C(=O)c2cc(NC(=O)Nc3ccc(F)cc3)ccc2O1	-71	-9	0
C[C@@H]1CN([C@@H](C)CO)C(=O)c2cc(-c3ccc(F)cc3)cnc2O[C@H]1CN(C)C(=O)NC1CCCC1	15	-6	0
COc1ccc(S(=O)(=O)N(C)C[C@H]2Oc3ccc(NC(=O)NC(C)C)cc3CC(=O)N([C@@H](C)CO)C[C@@H]2C)cc1	32	8	0
CC(=O)N1CC2(C1)[C@H](c1ccc(-c3ccc(C#N)cc3)cc1)[C@@H](CO)N2C(C)=O	/	6	0
Cc1ccc(SCc2cc(=O)n(C)[nH]2)cc1	/	0	82*
O=C(C[C@H]1CC[C@@H]2[C@H](COC[C@H](O)CN2CCC(F)(F)F)O1)NCc1ccc(Oc2ccccc2)cc1	72*	-1	0
CC(C)NC(=O)N(C)C[C@H]1OCCCC[C@@H](C)Oc2ccc(NC(=O)Nc3ccc(F)cc3)cc2C(=O)N([C@@H](C)CO)C[C@H]1C	/	8	0
CC=Cc1ccc2n(c1=O)C[C@H]1[C@H](CO)[C@@H](C(=O)NCC)[C@@H]2N1CCC(F)(F)F (mixture of isomers)	3	-5	-2
C[C@H](CO)N1C[C@H](C)[C@@H](CN(C)S(C)(=O)=O)Oc2ccc(NC(=O)Nc3ccccc3)cc2C1=O	-1	88*!	0
O=C(CS(=O)(=O)c1ccccc1)Nc1ncc([N+](=O)[O-])s1	1	3	/
COc1cccc(S(=O)(=O)Nc2ccc3c(c2)C(=O)N(C)C[C@@H](OC)[C@H](C)CN[C@@H](C)CO3)c1	6	-4	0
C[C@@H]1CCCCO[C@@H](CN(C)C(=O)Nc2ccc3c(c2)OCO3)[C@@H](C)CN([C@@H](C)CO)C(=O)c2cc(NC(=O)Cc3ccccc3)ccc2O1	/	12	0
COc1ccc(S(=O)(=O)Nc2cccc3c2O[C@H](CN(C)Cc2ccc(Cl)c(Cl)c2)[C@@H](C)CN([C@H](C)CO)C3=O)cc1	11	25*	0
SMILES	Statin myotox sup	DENV2 CPE	E-selectin induc
O=[N+]([O-])c1ccc(CNc2ccc(Cl)cc2)s1	26	1	0
Cc1ccc(SCc2cc(=O)n3[nH]c(C)nc3n2)cc1	-16	/	/
Cc1ccc(NC(=O)Nc2ccc(C(=O)N3CCOCC3)cc2)cc1	28	/	/
O=C(C[C@H]1C[C@@H]2c3cc(NC(=O)Nc4ccccc4F)ccc3O[C@@H]2[C@@H](CO)O1)NCC1CC1	4	9	0
Cc1noc(C)c1S(=O)(=O)Nc1ccc2c(c1)CC(=O)N([C@H](C)CO)C[C@H](C)[C@@H](CN(C)Cc1ccc(-c3ccccc3)cc1)O2	27	-2	58*
C[C@H]1CCCCO[C@@H](CN(C)Cc2ccncc2)[C@@H](C)CN([C@@H](C)CO)C(=O)c2cc(NC(=O)NC3CCCCC3)ccc2O1	10	?	0
COc1ccc(-c2sc(Nc3ccccc3)n[n+]2-c2ccc(F)cc2)c(OC)c1OC	-8	136*	/
O=C(N[C@H](Cc1ccccc1)C(=O)NC1CCCCC1)[C@H]1O[C@@H](n2ccc(=O)[nH]c2=O)[C@H](O)[C@@H]1O	/	28*	0
COc1cccc(S(=O)(=O)N2C[C@@H](O)COC[C@@H]3O[C@H](CC(=O)N4CCN(c5ccccc5)CC4)CC[C@H]32)c1	3	-3	0
CCCC(=O)Nc1ccc2c(c1)C(=O)N(C)[C@H]1CC[C@@H](CC(=O)Nc3cn(C)nc3C)O[C@H]1CO2	6	0	0
Cc1c(C)c2cc(Cl)c(OCC(=O)NCCCN3CCCC3=O)cc2oc1=O	-7	44*	/
O=C(N[C@@H]1CC[C@@H](CCNS(=O)(=O)c2ccc(F)cc2)O[C@H]1CO)C1CCCC1	4	-8	0
O=C1CSC(c2ccncc2)N1Cc1ccco1 (centres undefined)	-8	/	/
C[C@H]1CN([C@@H](C)CO)C(=O)c2cc(C#CC3CC3)cnc2O[C@@H]1CN(C)C(=O)c1ccccc1	7	1	0
Cc1ccc(S(=O)(=O)N(C)C[C@@H]2Oc3ccc(NC(=O)c4ccncc4)cc3C(=O)N([C@@H](C)CO)C[C@H]2C)cc1	15	?	-1
CC(C)C[C@@H](CN=[N+]=[N-])N1CCN(CC(C)C)CCC1=O	-8	87*	0
CN1C(=O)N[C@@H]2c3ccccc3O[C@@]1(C)[C@@H]2COC(=O)c1ccccc1	/	-1	/
COCC(=O)Nc1ccc2c(c1)OC[C@H](C)N(CCc1ccccc1)C[C@@H](C)[C@H](OC)CN(C)C2=O	-3	-2	0
C[C@@H]1CN([C@H](C)CO)S(=O)(=O)c2ccc(-c3ccccc3F)cc2O[C@@H]1CN(C)Cc1ccncc1	-26	-7	0
Brc1ccc2oc(-c3ccn[nH]3)cc2c1	/	-4	74*

High-throughput results deposited in PubChem BioAssay by Broad Institute.
